Measurements collected from several papers.
Each line is one published result; the experiments were not run side by side.
Target: Activin receptor type-1 (ACVR1, Homo sapiens, UniProt Q04771)
Sequence (Q04771 21-509, as in one of the studies): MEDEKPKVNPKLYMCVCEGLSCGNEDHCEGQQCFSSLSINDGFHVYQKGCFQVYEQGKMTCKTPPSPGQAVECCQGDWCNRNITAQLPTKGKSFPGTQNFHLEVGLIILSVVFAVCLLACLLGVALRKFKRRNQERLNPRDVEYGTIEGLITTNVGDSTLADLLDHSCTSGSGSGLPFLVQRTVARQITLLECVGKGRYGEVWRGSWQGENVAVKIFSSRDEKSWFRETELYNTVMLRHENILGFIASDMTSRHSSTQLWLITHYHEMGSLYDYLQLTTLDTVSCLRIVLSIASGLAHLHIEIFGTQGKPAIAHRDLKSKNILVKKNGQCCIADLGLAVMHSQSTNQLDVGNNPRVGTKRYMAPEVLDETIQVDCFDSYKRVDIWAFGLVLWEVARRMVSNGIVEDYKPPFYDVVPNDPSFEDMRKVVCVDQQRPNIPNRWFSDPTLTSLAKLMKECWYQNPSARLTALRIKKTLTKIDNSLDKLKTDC

Compound	effect on	technique	concentration	remaining binding
O=C(NCCCN1CCOCC1)c1ccc(Nc2ncc(Cl)c(-c3ccc(Cl)s3)n2)cc1	binding	competition with immobilised ligand	1 µM	78%
C=CC(=O)N1CCC(C(=O)NCC(=O)N2CCN(c3nc(-c4cnc(N)nc4C(F)F)nc(N4CCOCC4)n3)CC2)CC1	binding	competition with immobilised ligand	1 µM	100%
FC(F)(F)c1ccc2c(c1)nc(-c1cccnc1)n2C1CC1	cell-free assay	competition with immobilised ligand	1 µM	100%
c1cnn2ncc(-c3ccnc(N4CCC45COC5)n3)c2c1	binding	–	1 µM	64%
C[C@@]1(Cc2ccc(C#N)cc2)C(=O)N(c2cc(Cl)cc(Cl)c2)c2ncc(C(=O)NC3(c4nc(C5CCC5)no4)CC3)n21	cell-free assay	competition with immobilised ligand	1 µM	89%
C[C@H]1CCN(c2nccc(-c3cnn4ncccc34)n2)C1	binding	–	1 µM	100%
Cc1nc(N2CC[C@@H](O)C2)ncc1-c1cc(C(F)(F)F)cc2[nH]ncc12	cell-free assay	competition with immobilised ligand	1 µM	80%
N[C@H]1CCN(c2nccc(-c3cnn4ncccc34)n2)C1	binding	–	1 µM	85%
CCN1CCN(Cc2ccc(C(=O)Nc3ccc(C)c(Oc4ccc5c(c4)CC(=O)N5)c3)cc2C(F)(F)F)CC1	binding	competition with immobilised ligand	1 µM	100%
O=C(Nc1c[nH]nc1C(=O)NC1CCNCC1)c1cc(F)cc(F)c1	binding	competition with immobilised ligand	1 µM	100%
CNC(=O)[C@@H]1CC[C@@H](n2c(-c3ccc4cnccc4c3)nc3ccc(C(=O)NCc4cccc(C(N)=O)c4)cc32)C1	binding	competition with immobilised ligand	1 µM	46%
O=C1CCc2cc(Nc3cc(OC4CCOCC4)c([N+](=O)[O-])cc3Cl)ccc2N1	cell-free assay	competition with immobilised ligand	1 µM	100%
CN(C)c1nccc(-c2cnn3ncccc23)n1	binding	–	1 µM	90%
COc1cnc(Nc2cccc(S(N)(=O)=O)c2)nc1N1CCN(c2ccccc2)CC1	binding	competition with immobilised ligand	1 µM	100%
O=C(NCCCN1CCOCC1)c1ccc(Nc2nccc(-c3cc4ccccc4s3)n2)cc1	binding	competition with immobilised ligand	1 µM	14%
CN(C)c1nccc(-c2cnc3ncccn23)n1	binding	–	1 µM	88%
COCCOc1nc(-c2ccc(Cl)nc2)nc2c1CN(C(=O)c1ncn3ccccc13)CC2	cell-free assay	competition with immobilised ligand	0.1 µM	100%
Cc1cnc(Nc2ccc(C(=O)N3CCC(N4CCCC4)CC3)cc2)nc1-c1cc2ccccc2s1	binding	competition with immobilised ligand	1 µM	72%
Cc1nccc(COC(=O)N2C[C@@H]3[C@@H](CNC(=O)c4ccc5[nH]nnc5c4)[C@@H]3C2)n1	cell-free assay	competition with immobilised ligand	1 µM	95%
CN(c1nccc(-c2cnn3ncccc23)n1)C1CC1	binding	–	1 µM	93%
Nc1ncc2c(n1)-c1c([nH]c3ccc(C#CC4CC4)cc13)CCCC2	binding	competition with immobilised ligand	1 µM	100%
